{"source": "PubChem BioAssay", "note": "The source made the active and inactive calls.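 The calls were made as follows: active = duplicate-averaged activation above buffer control mean plus 5 SD of those controls; inactive = the rest.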"}
{"experiment": "nonspecific flux increase, KCNQ1-free cells – parental CHO cells, counter-screen for KCNQ1 potentiator project (AID 493006)", "conditions": "parental CHO-K1 cells, FluxOR thallium flux, at 10 µM; active compounds read high", "how_it_was_run": "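Assay system: Untransfected host CHO-K1 cells with FluxOR thallium dye | Probe or stimulus: Potassium/thallium depolarization pulse | Schedule: Overnight 37 °C plating, 90 min RT dye, 20 min compound | Detection: Kinetic thallium-flux fluorescence | Read-out: Max-minus-min fluorescence over baseline, percent of buffer-to-R-L3 span | Benchmarks: Low control buffer, high control R-L3 activator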"}
{"smiles": "Cc1nn(C)c(C(=O)NC(=S)Nc2ccc([N+](=O)[O-])cc2)c1Cl", "activation": "166% (active)"}
{"smiles": "O=C(Nc1cc([N+](=O)[O-])ccc1N1CCCC1)c1cccs1", "outcome": "inactive"}
{"smiles": "Fc1ccc(/C=N/NC(=S)Nc2ccc(Cl)cc2)cc1F", "outcome": "inactive"}
{"smiles": "Cc1ccc(NC2=C(NC(=O)c3ccccc3)C(=O)c3ccccc3C2=O)cc1Cl", "outcome": "inactive"}
{"smiles": "CCCC(=O)n1nc(-c2ccccc2)nc1N", "outcome": "inactive"}
{"smiles": "O=C(NC(=S)N1CCN(c2ccccc2)CC1)c1ccccc1", "activation": "226% (active)"}
{"smiles": "N#C/C=C1/NC(=O)c2ccccc2S1", "activation": "138% (active)"}
{"smiles": "COc1ccc(CN(C)CC(=O)Nc2ccc(Cl)cc2C(F)(F)F)c(OC)c1", "outcome": "inactive"}
{"smiles": "CCN(CC)C(=S)NC(=O)c1ccc(OC)c(Br)c1", "activation": "209% (active)"}
{"smiles": "Cc1cc(/C=C2\\C(=N)N3N=C(C(C)C)SC3=NC2=O)c(C)n1Cc1ccccc1", "outcome": "inactive"}
{"smiles": "CCOC(=O)C1=NN(C(=O)c2ccc(OC)cc2)C(O)(c2ccc(Cl)cc2)C1", "note": "(stereo not drawn)", "activation": "456% (active)"}
{"smiles": "CC(CCc1ccccc1)NC(=O)c1ccccc1C(=O)O", "note": "(stereo not drawn)", "outcome": "inactive"}
{"smiles": "CSc1nc(C)c2c(n1)N(c1ccc(C(C)C)cc1)CC2", "outcome": "inactive"}
{"smiles": "CC(/C=C1\\SC(=S)N(NS(=O)(=O)c2ccccc2)C1=O)=C\\c1ccccc1", "activation": "304% (active)"}
{"smiles": "CCOC(=O)Cc1cc(=O)n2[nH]c(C)c(-c3ccc(Cl)cc3)c2n1", "outcome": "inactive"}
{"smiles": "Cc1[nH]n2c(=O)cc(C(C)(C)C)nc2c1-c1ccccc1", "activation": "227% (active)"}
{"smiles": "COc1cccc(/C=N/n2c(-c3cccs3)n[nH]c2=S)c1", "activation": "286% (active)"}
{"smiles": "CCOc1ccccc1NC(=O)CCC(=O)Nc1ccccc1OCC", "outcome": "inactive"}
